HSV augment: enhancers of HSV replication in host cells, fold increase, host cell viability. HSV replication augmentation in cells. 220,000 tested, 0.005% active. maximum fold increase; in the data active means maximum fold increase above about 1.5; inconclusive means no clear call, values can overlap the other calls; tested in PC3 cells
Furin inh: human furin inhibitors, primary screen, biochemical, fluorescence intensity. P09958. purified furin, fluorogenic substrate cleavage. inhibition, % at 20 µM or 30 µM. 220,000 tested, 0.061% active; in the data active means inhibition above about 25%
FXIa inh: human FXIa protease inhibitors, primary screen, biochemical, 1536-well; purified FXIa, Boc-Glu-Ala-Arg-AMC fluorogenic substrate; inhibition, % at 5 µM; 220,000 tested, 0.14% active; AID 798, 2007;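 active means inhibition of at least 40%; inactive means inhibition below 40%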;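 further: fluorescence of freed AMC excited at 355 nm; 0% = enzyme without compound and 100% = no enzyme blank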
Target sequence (P03951 19-387 limits assumed): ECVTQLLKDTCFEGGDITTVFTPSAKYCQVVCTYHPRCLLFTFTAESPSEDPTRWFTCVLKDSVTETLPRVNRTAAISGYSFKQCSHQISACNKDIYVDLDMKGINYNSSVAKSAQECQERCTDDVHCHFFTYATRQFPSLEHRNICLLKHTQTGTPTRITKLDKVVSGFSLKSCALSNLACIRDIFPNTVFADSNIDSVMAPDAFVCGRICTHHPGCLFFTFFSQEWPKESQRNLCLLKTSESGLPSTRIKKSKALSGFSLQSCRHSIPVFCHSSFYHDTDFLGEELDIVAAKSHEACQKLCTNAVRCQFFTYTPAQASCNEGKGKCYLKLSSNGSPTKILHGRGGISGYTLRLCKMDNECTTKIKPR
Target sequence (P03951 388-625 limits assumed): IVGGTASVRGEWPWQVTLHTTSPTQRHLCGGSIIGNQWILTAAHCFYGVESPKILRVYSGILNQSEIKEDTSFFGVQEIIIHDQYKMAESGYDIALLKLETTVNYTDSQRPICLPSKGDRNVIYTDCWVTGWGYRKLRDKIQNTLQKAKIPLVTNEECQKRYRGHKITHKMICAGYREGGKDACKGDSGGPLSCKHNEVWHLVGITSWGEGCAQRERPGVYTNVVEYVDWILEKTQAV
hK5 inh: human KLK5 protease inhibitors, primary screen, biochemical, 1536-well | recombinant hK5, fluorogenic AMC substrate cleavage | inhibition, % at 5 µM | 210,000 tested, 0.59% active | AID 873, 2007;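 active means inhibition of 40% or more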;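 further: 0% = enzyme controls without compound and 100% = no-enzyme blanks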
thrombin 1536: human alpha-thrombin inhibitors, primary screen, counter-screen for coagulation protease inhibitor project, biochemical, 1536-well, fluorogenic AMC substrate; Boc-VPR-AMC fluorogenic substrate cleavage; inhibition, % at 5 µM; 220,000 tested, 0.26% active; AID 1046, 2008;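 active means inhibition at or above 40%; inactive means inhibition below 40%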;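 further: 0% = enzyme with no compound and 100% = wells without enzyme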
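Material: Human alpha-thrombin protein | Buffer or medium: pH 7.5 Tris-saline with Tween 20 | Reagent: Boc-VPR-AMC substrate, 15 µM final | Schedule: Reaction at ambient temperature | Detection: AMC fluorescence at 355 nm excitation and 460 nm emission | Evaluation: Percent inhibition scaled between no-compound controls and no-enzyme blanks | Controls: no-compound enzyme wells and no-enzyme blanks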
FXIIa inh: human FXIIa protease inhibitors, primary screen, biochemical, 1536-well. Coagulation factor XII (Homo sapiens), P00748. purified FXIIa, Boc-QGR-AMC fluorogenic substrate, 2 h. inhibition, % at 5 µM. 220,000 tested, 0.3% active. AID 800, 2007; in the data active means inhibition above about 40%;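 further: 0% = enzyme with no compound and 100% = blank without enzyme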
Active calls of the source: *; i = inactive; ? = inconclusive; . = no result given. An excerpt weighted towards active compounds, which were near 1% of everything screened.

SMILES	HSV augment	Furin inh	FXIa inh	hK5 inh	thrombin 1536	FXIIa inh
O=C(c1ccc(S(=O)(=O)NCC2CCCO2)cc1)N1CCc2ccccc21 (centres undefined)	i	-0.2	24.2	0.0	3.3	29.2
CCOC(=O)c1c(NC(=O)Cn2ccsc2=N)sc(C)c1C	i	-10.3	4.8	-8.4	-5.5	3.6
CC(C)[C@H](NC(=O)c1ccco1)C(=O)OCC(=O)Nc1ccccc1OC(F)F	i	-12.9	2.2	53.5*	-1.6	5.1
COC(=O)C1CC(=O)c2ccsc2C1 (centres undefined)	i	-6.0	-1.4	29.8	49.4*	9.5
N/C(Cc1nc(-c2ccc(Cl)cc2)cs1)=N/O	i	-4.2	-0.7	-1.8	-7.0	3.0
CCc1ccc(/C=C2/C(=O)N(c3ccccc3)C(=S)N2CC(=O)OC)s1	i	-7.5	2.6	-0.8	-5.4	3.0
CCc1ccc(NC(=O)CCc2nc3ccccc3[nH]2)cc1	i	-18.5	-9.2	-4.4	-0.9	3.6
Cc1cc(C)c(S(=O)(=O)c2ccccc2)c(OC(=O)c2ccc(Cl)cc2Cl)n1	.	-20.7	0.1	0.6	2.2	7.7
CCOc1cc(C(=O)OCC(=O)Nc2ncc(Cl)c(C)c2Cl)ccc1OCC(=O)N1CCOCC1	i	-17.9	9.2	-1.2	0.6	12.5
CC(=O)n1nc(-c2ccc(C)cc2)nc1NCc1ccco1	i	-22.1	-0.6	5.8	68.9*	10.4
COc1ccc(C(=O)Nc2cccnc2Sc2ccc(Cl)cc2)cc1	i	-35.4	12.3	0.8	2.2	5.5
CN(C)c1cccc(C(=O)n2cc(C(=O)c3cc(F)ccc3O)cn2)c1	i	-16.3	4.4	32.0	15.8	41.4*
O=C1SCCC1NC(=O)C(c1ccccc1)c1ccccc1 (centres undefined)	i	-3.8	60.4*	93.7*	13.8	40.0*
COc1ccc2oc(=O)c(-c3ccccc3C(=O)N3CCOCC3)cc2c1	i	-13.2	-5.5	-15.7	-11.6	-2.6
O=C(c1cnn(C(=O)COc2ccccc2F)c1)c1cc(F)ccc1O	i	-9.8	0.9	-2.9	-7.0	7.8
COc1ccc(-c2c[n+]3c4n2CCCCC4=C(c2ccccc2)C3)cc1	i	-113.1	-3.5	-142.8	58.3*	-1.8
O=C(O)CN1C(=O)/C(=C/c2ccc(N3CCCCC3)o2)SC1=S	i	1.3	22.9	45.1*	8.2	72.2*
COc1ccc(CC(=O)n2nc(-c3ccccc3)nc2NCc2ccco2)cc1	.	-14.2	6.5	-19.2	92.8*	12.7
COc1ccc(C(=O)NCCCOc2cccc(NC(C)=O)c2)cc1	i	-7.8	-4.0	-5.8	-2.2	4.1
CC(C)CC[n+]1ccn(-c2nc3ccccc3nc2[N-]S(=O)(=O)c2ccccc2)c1	i	-4.6	2.2	-17.0	0.9	15.3
NC(=O)C1=C[C@@H](c2csc3ccccc23)C[C@@H](OCCCCO)O1	i	-22.4	1.7	3.1	-0.8	8.9
CCOC(=O)NC(=O)CSc1nc2ccc([N+](=O)[O-])cc2[nH]1	i	-3.7	30.8	43.7*	14.1	27.0
CCn1c(C(=O)Nc2ccsc2C(=O)OC)cc2sc(Cl)cc21	i	-28.3	-1.4	46.5*	5.3	-5.0
CCCCC(=O)NCc1ccc2c(c1)cc(C)n2C	i	-16.9	-4.4	0.8	-9.9	8.4
CCOC(=O)/C(=N\Nc1cccc(C(F)(F)F)c1)N1CCOCC1	i	-1.9	29.0	52.0*	2.6	24.4
SMILES	HSV augment	Furin inh	FXIa inh	hK5 inh	thrombin 1536	FXIIa inh
COc1ccc(OC)c(N=CC2=C(O)CC(C)(C)CC2=O)c1	i	-2.6	3.5	6.1	7.2	19.3
O=C(NCCCN1CCN(CCCNC(=O)c2cc([N+](=O)[O-])ccc2Cl)CC1)c1cc([N+](=O)[O-])ccc1Cl	i	-16.1	1.5	43.0*	18.6	4.8
Cc1c(Cl)c(=O)oc2cc(OC(C)C)ccc12	i	-169.6	6.8	-17.6	0.7	8.2
COc1cc(-c2nnco2)cc(OC)c1OC	i	-4.7	34.4	38.1	-1.8	47.4*
Cc1cc(C(=O)N/N=C/c2c(C)nn(-c3ccccc3)c2C)n[nH]1	i	1.9	26.1	89.2*	17.5	34.4
COc1cc(/C=N/Nc2cc(C)nc(NS(=O)(=O)c3ccccc3)n2)ccc1O	i	10.3	66.7*	23.0	25.7	37.4
CCc1ccccc1NC(=O)c1ccc([N+](=O)[O-])s1	i	-14.2	8.1	-1.4	-6.4	12.2
OCC1(CCc2ccccc2)CCN(Cc2ccccc2Cl)CC1	i	-17.3	3.9	.	3.6	11.2
Cc1nc(-c2cccc(Br)c2)ccc1C(=O)O	i	-12.4	-2.1	0.0	-2.8	8.0
CCCC(=O)NC(=S)Nc1ccc(Cl)cn1	i	-15.7	1.1	111.7*	16.2	16.8
C=CCn1c(SCc2ccccc2)nnc1-c1cccnc1	i	-26.7	-12.5	-35.6	1.2	8.3
Cc1noc(C)c1COc1ccc(C(=O)OCC(=O)NC2CCCCC2C)cc1 (centres undefined)	i	-7.6	6.4	42.6*	19.7	10.2
CCOC(=O)c1sc(NC(=O)CSC(=S)N2CCN(C)CC2)nc1C	i	0.2	44.3*	36.6	14.1	32.8
O=C(Nc1cc(=O)[nH]c2ncnn12)c1ccco1	i	1.2	22.8	56.6*	23.4	41.6*
COc1ccc(CN2CCNC(=O)C2CC(=O)N2CCCCO2)cc1OC (centres undefined)	i	-11.0	-3.8	.	-0.9	4.7
O=C(OCc1ccccc1)/C(=C/c1cccc2ccccc12)NC(=O)c1ccccc1	i	2.0	18.2	46.7*	13.8	17.6
O=C(CSc1nnc(CSc2nc3ccccc3s2)o1)NC1CCCCC1	i	-20.5	0.8	13.8	-0.9	-5.6
O=C(c1noc2c1CCc1ccccc1-2)N1CCOCC1	i	-14.1	-9.3	71.7*	0.6	-7.1
Cc1ccc(Nc2cc(=O)[nH]c(=O)[nH]2)c(C)c1	.	-19.6	1.5	-12.4	-1.6	10.2
CCOC(=O)CSc1snnc1-c1ccccc1	i	-7.7	-8.7	-15.1	-4.8	58.3*
O=C(NCCCc1ccccc1)c1ccc(Br)o1	i	-4.9	1.4	49.1*	38.0	20.3

High-throughput results: PubChem BioAssay, several laboratories
